Laboratory results taken from ChEMBL document CHEMBL3244123, “Isoquinolines. 5. Synthesis and antiarrhythmic activity of benzylisoquinoline derivatives” (J Med Chem, 1977).
Activity calls are given as the source filed them. The calls are words filed in the database; no cut-off is given here.

Key:
[1] = tested on: Mus musculus; assay: Toxicity in Swiss albino mouse assessed as ataxia at 200 mg/kg, sc measured up to 20 mins; format: organism-based; parameters: dose 200 mg/kg, route subcutaneous; settings: in vivo
Outline: (§1)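 Female Swiss albino mice, ten per dose, were given drug in 0.9% saline sc and watched for 20 min before chloroform challenge. Ataxia, convulsions, loss of righting reflex and death were each reported as number of animals affected of ten.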

[2] = tested on: Mus musculus; assay: Toxicity in Swiss albino mouse assessed as convulsions at 200 mg/kg, sc measured up to 20 mins; format: organism-based; parameters: dose 200 mg/kg, route subcutaneous; settings: in vivo; outline: as §1
[3] = tested on: Mus musculus; assay: Toxicity in Swiss albino mouse assessed as loss of righting reflex at 200 mg/kg, sc measured up to 20 mins; format: organism-based; parameters: dose 200 mg/kg, route subcutaneous; settings: in vivo; outline: as §1
[4] = tested on: Mus musculus; assay: Toxicity in Swiss albino mouse assessed as mortality at 200 mg/kg, sc measured up to 20 mins; format: organism-based; parameters: dose 200 mg/kg, route subcutaneous; settings: in vivo; outline: as §1
[5] = tested on: Mus musculus; assay: Antiarrhythmic activity in Swiss albino mouse assessed as protection against chloroform-induced ventricular fibrillation at 100 mg/kg, sc administered 20 mins prior to challenge; format: functional, organism-based; parameters: dose 100 mg/kg; settings: Heart
Outline: (§2)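 Female Swiss albino mice, groups of ten, received drug in 0.9% saline sc at 100 mg/kg; dose raised to 200 mg/kg when neither protection nor toxicity appeared. After 20 min, mice were exposed to chloroform vapour. Absence of ventricular fibrillation counted as protection, reported as number protected of ten.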

[6] = tested on: Mus musculus; assay: Toxicity in Swiss albino mouse assessed as ataxia at 100 mg/kg, sc measured up to 20 mins; format: organism-based; parameters: dose 100 mg/kg, route subcutaneous; settings: in vivo; outline: as §1
[7] = tested on: Mus musculus; assay: Toxicity in Swiss albino mouse assessed as convulsions at 100 mg/kg, sc measured up to 20 mins; format: organism-based; parameters: dose 100 mg/kg, route subcutaneous; settings: in vivo; outline: as §1
[8] = tested on: Mus musculus; assay: Toxicity in Swiss albino mouse assessed as loss of righting reflex at 100 mg/kg, sc measured up to 20 mins; format: organism-based; parameters: dose 100 mg/kg, route subcutaneous; settings: in vivo; outline: as §1
[9] = tested on: Mus musculus; assay: Toxicity in Swiss albino mouse assessed as mortality at 100 mg/kg, sc measured up to 20 mins; format: organism-based; parameters: dose 100 mg/kg, route subcutaneous; settings: in vivo; outline: as §1
[10] = tested on: Canis familiaris; assay: Antiarrhythmic activity in beagle dog myocardial infarction model assessed as ventricular ectopic beats at 0.5 mg/kg/min, iv administered as infusion (reference value: 84 to 98 %); format: functional, Canis lupus familiaris, Heart
Outline: (§3)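 Drug infused iv via a fore limb vein at 0.5 mg/kg/min (as base, in 0.9% saline, pH 6–7) until clearing (ventricular ectopic activity ≤5% for a consecutive 5 min); EKG and vital signs monitored during and after infusion.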

[11] = tested on: Canis familiaris; assay: Antiarrhythmic activity in beagle dog myocardial infarction model assessed as ventricular rate at 0.5 mg/kg/min, iv administered as infusion (reference value: 126 to 221 bpm); format: functional, Canis lupus familiaris, Heart; outline: as §3
[12] = tested on: Canis familiaris; assay: Antiarrhythmic activity in beagle dog myocardial infarction model assessed as concentration required for reduction in ventricular ectopic activity to 5% or less for a consecutive 5 min compound administered iv as infusion; format: functional, Canis lupus familiaris, Heart; outline: as §3
[13] = tested on: Canis familiaris; assay: Toxicity in beagle dog myocardial infarction model assessed as head tremors compound administered iv as infusion; format: organism-based, Canis lupus familiaris; settings: in vivo; outline: as §3
[14] = tested on: Canis familiaris; assay: Toxicity in beagle dog myocardial infarction model assessed as convulsions compound administered iv as infusion; format: organism-based, Canis lupus familiaris; settings: in vivo; outline: as §3
[15] = tested on: Canis familiaris; assay: Antiarrhythmic activity in beagle dog myocardial infarction model assessed as mean arterial blood pressure at 0.5 mg/kg/min, iv administered as infusion (reference value: 80 to 115 mmHg)
[16] = tested on: Mus musculus; assay: Antiarrhythmic activity in sc dosed Swiss albino mouse assessed as protection against chloroform-induced ventricular fibrillation compound administered 20 mins prior to challenge; format: functional; settings: Heart
Outline: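 Female Swiss albino mice, ten per dose, given drug sc in 0.9% saline; screen at 100 mg/kg (raised to 200 mg/kg if neither protection nor toxicity), observed 20 min for toxicity, then exposed to chloroform vapour; absence of ventricular fibrillation counted as protection. Full tests used three log-spaced doses; ED50 with 95% Fieller limits by Berkson minimum logit χ² analysis.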

[17] = tested on: Mus musculus; assay: Toxicity in Swiss albino mouse assessed as ataxia at 138 mg/kg, sc measured up to 20 mins; format: organism-based; parameters: dose 138 mg/kg, route subcutaneous; settings: in vivo; outline: as §1
[18] = tested on: Mus musculus; assay: Toxicity in Swiss albino mouse assessed as convulsions at 138 mg/kg, sc measured up to 20 mins; format: organism-based; parameters: dose 138 mg/kg, route subcutaneous; settings: in vivo; outline: as §1
[19] = tested on: Mus musculus; assay: Toxicity in Swiss albino mouse assessed as loss of righting reflex at 138 mg/kg, sc measured up to 20 mins; format: organism-based; parameters: dose 138 mg/kg, route subcutaneous; settings: in vivo; outline: as §1
[20] = tested on: Mus musculus; assay: Toxicity in Swiss albino mouse assessed as mortality at 138 mg/kg, sc measured up to 20 mins; format: organism-based; parameters: dose 138 mg/kg, route subcutaneous; settings: in vivo; outline: as §1
[21] = tested on: Mus musculus; assay: Antiarrhythmic activity in Swiss albino mouse assessed as protection against chloroform-induced ventricular fibrillation at 200 mg/kg, sc administered 20 mins prior to challenge; format: functional, organism-based; parameters: dose 200 mg/kg; settings: Heart; outline: as §2
[22] = tested on: Mus musculus; assay: Antiarrhythmic activity in Swiss albino mouse assessed as protection against chloroform-induced ventricular fibrillation at 47 mg/kg, sc administered 20 mins prior to challenge; format: functional, organism-based; parameters: dose 47 mg/kg; settings: Heart
Outline: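 Female Swiss albino mice, ten per dose, received drug in 0.9% saline sc at one of three log-spaced doses. After 20 min, mice were exposed to chloroform vapour. Mice without ventricular fibrillation were scored protected, reported as number protected of ten.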

[23] = tested on: Mus musculus; assay: Toxicity in Swiss albino mouse assessed as ataxia at 47 mg/kg, sc measured up to 20 mins; format: organism-based; parameters: dose 47 mg/kg, route subcutaneous; settings: in vivo; outline: as §1
[24] = tested on: Mus musculus; assay: Toxicity in Swiss albino mouse assessed as loss of righting reflex at 47 mg/kg, sc measured up to 20 mins; format: organism-based; parameters: dose 47 mg/kg, route subcutaneous; settings: in vivo; outline: as §1

What does the source list for `CCN(CC)CC(=O)Nc1cc(OC)ccc1C.Cl`?
Activity [1]: Non-toxic; Activity [2]: Non-toxic; Activity [3]: Non-toxic; Activity [4]: Non-toxic

For `CCN(CC)CC(=O)Nc1c(C)cccc1C` [LIDOCAINE], which Activity [5] is on record?
Its Activity is “Active”.

What about the Activity [6] of the same molecule?
Its Activity is “Toxic”.

What about the Activity [7] of the same molecule?
The Activity was “Toxic”.

What about the Activity [8] of the same molecule?
The Activity was “Toxic”.

And the Activity [9]?
Its Activity is “Non-toxic”.

For `CCN(CC)CC(=O)Nc1cc(OC)c(OC)cc1C.Cl`, which Activity [5] is on record?
The Activity was “inactive”.

What about the Activity [6] of the same molecule?
The Activity was “Non-toxic”.

What about the Activity [7] of the same molecule?
Its Activity is “Non-toxic”.

And the Activity [8]?
The Activity was “Non-toxic”.

What about the Activity [9] of the same molecule?
The Activity was “Non-toxic”.

And the Activity [1]?
Its Activity is “Non-toxic”.

And the Activity [2]?
The Activity was “Non-toxic”.

What about the Activity [3] of the same molecule?
The Activity was “Non-toxic”.

What about the Activity [4] of the same molecule?
The Activity was “Non-toxic”.

How did the Activity [6] turn out when `CCN(CC)CC(=O)Nc1c(Cc2nccc3ccccc23)ccc(OC)c1OC` was run?
The Activity was “Non-toxic”.

And the Activity [7]?
The Activity was “Non-toxic”.

What about the Activity [8] of the same molecule?
Its Activity is “Non-toxic”.

And the Activity [9]?
Its Activity is “Non-toxic”.

And the Activity [10]?
The Activity was 0%.

What about the Activity [11] of the same molecule?
The Activity was 135%.

And the Activity [12]?
The Activity was 46.5 mg/kg.

And the Activity [13]?
The Activity was 6.25 mg/kg.

And the Activity [14]?
The Activity was 15.75 mg/kg.

What about the Activity [15] of the same molecule?
Its Activity is 90%.

Which results are given for `COc1ccc(Cc2nccc3cc(OC)c(OC)cc23)cc1OC` [PAPAVERINE]?
Activity [7]: Non-toxic; Activity [8]: Non-toxic; Activity [9]: Non-toxic

Which results are given for `CCNCC(=O)Nc1cc(OC)c(OC)cc1Cc1nccc2cc(OC)c(OC)cc12`?
Activity [7]: Non-toxic; Activity [8]: Non-toxic; Activity [9]: Non-toxic

With `CCN(CC)CC(=O)Nc1cc(OC)c(OC)cc1Cc1nccc2cc(OC)c(OC)cc12` as the molecule, how does the Activity [6] read?
Its Activity is “Non-toxic”.

What about the Activity [7] of the same molecule?
Its Activity is “Non-toxic”.

What about the Activity [8] of the same molecule?
Its Activity is “Non-toxic”.

And the Activity [9]?
The Activity was “Non-toxic”.

What does the source list for `CCN(CC)CC(=O)Nc1c(CC2c3ccccc3CCN2C)ccc(OC)c1OC.Cl` (centres undefined)?
ED50 [16]: 147 mg/kg; Activity [17]: Non-toxic; Activity [18]: Non-toxic; Activity [19]: Non-toxic; Activity [20]: Non-toxic

Which Activity [7] does the source give for `CCN(CC)CC(=O)Nc1cc(OC)c(OC)cc1Cc1nccc2ccccc12` here?
Its Activity is “Non-toxic”.

What about the Activity [8] of the same molecule?
Its Activity is “Non-toxic”.

And the Activity [9]?
The Activity was “Non-toxic”.

Which results are given for `CCN(CC)CC(=O)Nc1cc(OC)ccc1Cc1nccc2ccccc12`?
Activity [5]: inactive; Activity [21]: inactive; Activity [6]: Non-toxic; Activity [7]: Non-toxic; Activity [8]: Non-toxic; Activity [9]: Non-toxic; Activity [1]: Non-toxic; Activity [2]: Non-toxic; Activity [3]: Non-toxic; Activity [4]: Non-toxic

Which results are given for `COc1ccc(Cc2nccc3ccccc23)c(NC(=O)CN)c1OC`?
Activity [6]: Non-toxic; Activity [7]: Non-toxic; Activity [8]: Non-toxic; Activity [9]: Non-toxic

How did the Activity [5] turn out when `COc1ccc(CC2c3cc(OC)c(OC)cc3CCN2C)cc1OC` (racemic) [LAUDANOSINE] was run?
The Activity was “inactive”.

What about the Activity [22] of the same molecule?
Its Activity is “inactive”.

What about the Activity [6] of the same molecule?
The Activity was “Toxic”.

What about the Activity [7] of the same molecule?
The Activity was “Toxic”.

And the Activity [8]?
The Activity was “Non-toxic”.

What about the Activity [9] of the same molecule?
The Activity was “Toxic”.

And the Activity [23]?
The Activity was “Non-toxic”.

And the Activity [24]?
Its Activity is “Non-toxic”.

Which results are given for `COc1ccc(Cc2nccc3ccccc23)c(NC(=O)C(C)N)c1OC` (centres undefined)?
Activity [6]: Non-toxic; Activity [7]: Non-toxic; Activity [8]: Non-toxic; Activity [9]: Non-toxic

`CCNCC(=O)Nc1c(Cc2nccc3ccccc23)ccc(OC)c1OC` was tested. Which Activity [6] did it give?
The Activity was “Non-toxic”.

What about the Activity [7] of the same molecule?
Its Activity is “Non-toxic”.

And the Activity [8]?
Its Activity is “Non-toxic”.

And the Activity [9]?
Its Activity is “Non-toxic”.

What about the Activity [10] of the same molecule?
The Activity was 0%.

And the Activity [12]?
The Activity was 10 mg/kg.

What about the Activity [15] of the same molecule?
Its Activity is 85%.
